Data reported in article PMC9713862 (ACS Omega, 2022).
Marks after values point to notes of the source that are not given here.

Key:
[1] = Ga complex with N3O3 configuration, 1.5 h; cited from earlier work
apo-transferrin (apoTf) = apo-transferrin (apoTf) (Homo sapiens, UniProt P02787); assay: Stability assessment in apoTf solution; type: in vitro ADME; conditions: 74 kBq/100 μL added to same volume of 0.2 mM apoTf in 200 mM sodium bicarbonate buffer pH 7.4 (ApoTf 0.1 mM), 37 °C, 5% CO2, RP-TLC, mean ± SD (n = 5)
Sequence of apo-transferrin (apoTf) (P02787 20-698): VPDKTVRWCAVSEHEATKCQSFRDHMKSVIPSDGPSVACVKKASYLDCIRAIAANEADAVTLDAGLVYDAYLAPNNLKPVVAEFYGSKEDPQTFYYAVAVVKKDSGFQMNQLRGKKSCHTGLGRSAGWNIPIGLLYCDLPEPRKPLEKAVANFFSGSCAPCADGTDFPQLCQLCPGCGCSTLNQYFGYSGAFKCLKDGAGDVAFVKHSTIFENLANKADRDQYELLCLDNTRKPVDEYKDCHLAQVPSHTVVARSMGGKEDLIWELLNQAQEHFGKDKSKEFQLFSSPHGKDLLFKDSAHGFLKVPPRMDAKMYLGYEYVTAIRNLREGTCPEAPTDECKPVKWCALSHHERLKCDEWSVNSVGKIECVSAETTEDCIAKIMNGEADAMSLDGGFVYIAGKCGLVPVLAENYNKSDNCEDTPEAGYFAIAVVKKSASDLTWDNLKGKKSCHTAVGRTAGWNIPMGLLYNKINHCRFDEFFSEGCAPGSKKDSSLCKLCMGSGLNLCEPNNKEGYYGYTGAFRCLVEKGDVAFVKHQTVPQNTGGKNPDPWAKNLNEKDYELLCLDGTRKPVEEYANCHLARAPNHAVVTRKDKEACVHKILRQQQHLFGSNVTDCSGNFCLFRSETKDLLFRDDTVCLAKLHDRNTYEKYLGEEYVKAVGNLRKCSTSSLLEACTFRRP
In short: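 [67Ga]-labelled test compound was HPLC-purified and taken up in D-PBS(−). 74 kBq/100 μL was mixed with an equal volume of 0.2 mM (stock) apoTf in 200 mM sodium bicarbonate, pH 7.4. The mix was held at 37 °C under 5% CO2. At 3 and 24 h, 5 μL aliquots were analysed by RP-18 TLC in 0.1% aqueous TFA/MeCN with 0.1% TFA (2:3).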

| SMILES | Stability of 67Ga-labeled model chelators, ApoTf (0.1 mM), 3 h (apo-transferrin (apoTf)) | Stability of 67Ga-labeled model chelators, ApoTf (0.1 mM), 24 h (apo-transferrin (apoTf)) | Ga complex decomposed in human serum [1] [%] |
| --- | --- | --- | --- |
| O=C(O)CN1CCOCCN(CC(=O)O)CCN(CC(=O)O)CC1 [oxo-DO3A] | – | – | > 80 |
| O=C([O-])CN1CCN(CC(=O)[O-])CCN(CC(=O)[O-])CCN(CC(=O)[O-])CC1.[67Ga+3] [[^67Ga]Ga-DOTA, reference compound] | 96.4 ± 0.2 | 89.6 ± 0.5 | – |
| CCCCNC(=O)CN1CCN(CC(=O)[O-])CCN(CC(=O)[O-])CCN(CC(=O)[O-])CC1.[67Ga+3] [[^67Ga]Ga-DO3AM^Bu] | 87.4 ± 0.5 ^b ^c | 43.1 ± 1.1 ^b ^c | – |
| CCCCNC(=O)CCC(C(=O)[O-])N1CCN(CC(=O)[O-])CCN(CC(=O)[O-])CCN(CC(=O)[O-])CC1.[67Ga+3] (centres unmarked) [[^67Ga]Ga-DOTAGAM^Bu] | 80.0 ± 1.3 ^b ^c ^d | 27.5 ± 4.6 ^b ^c ^d | – |

More lines, main results first:

| Stability of 67Ga-labeled model chelators, ApoTf (0.1 mM), 3 h (apo-transferrin (apoTf)) | Stability of 67Ga-labeled model chelators, ApoTf (0.1 mM), 24 h (apo-transferrin (apoTf)) | SMILES | Ga complex decomposed in human serum [1] [%] |
| --- | --- | --- | --- |
| 95.1 ± 1.2 ^d ^e ^f | 90.3 ± 0.7 ^c ^d ^e ^f | O=C([O-])CN1CCN(CC(=O)[O-])CCN(CC(=O)[O-])C(Cc2ccc([N+](=O)[O-])cc2)CN(CC(=O)[O-])CC1.[67Ga+3] (centres unmarked) [[^67Ga]Ga-p-NO2-Bn-DOTA (A)] | – |
| 93.8 ± 0.6 ^b | 67.5 ± 0.6 ^b | O=C([O-])CN1CCN(CC(=O)[O-])CCN(Cc2ccc([N+](=O)[O-])cc2)CCN(CC(=O)[O-])CC1.[67Ga+3] [[^67Ga]Ga-p-NO2-Bn-DO3A] | – |
